Measured values taken from ChEMBL document CHEMBL5376013, “Design, synthesis and biological evaluation of novel morpholinopyrimidine-5-carbonitrile derivatives as dual PI3K/mTOR inhibitors” (RSC Med Chem, 2024).

How the values were obtained:
SR [1] = assay: cells; conditions: Homo sapiens
PC-3 = assay: Antiproliferative activity against human PC-3 cells assessed as inhibition of cell growth by MTT assay; format: functional, cell-based
MCF7 = assay: Antiproliferative activity against human MCF7 cells assessed as inhibition of cell growth by MTT assay; format: functional, cell-based
A549 = assay: Antiproliferative activity against human A549 cells assessed as inhibition of cell growth by MTT assay; format: functional, cell-based
SR [2] = assay: Antiproliferative activity against human SR cells assessed as inhibition of cell growth; format: functional, cell-based
Summary of the method: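 SR leukemia cells from ATCC were cultured in DMEM with 10% FBS, 10 ug/ml insulin and 1% penicillin-streptomycin. Reconstituted MTT was added at 10% of culture volume for 2–4 h. Formazan was dissolved in solubilization solution and read at 570 nm. Viability was calculated as treated A570 over untreated A570 ×100, with dose-response curves.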

[3] = Inhibition of PI3K (unknown origin); set-up: species or system Homo sapiens
Summary of the method: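 ELISA kit PI3 kinase assay with LY294002 as reference. Inhibitor preincubated 10 min before PIP2 substrate in kinase reaction buffer (25 µl final), 1 h reaction. Product detected by competition with biotinylated PIP3 for GRP1, with SA-HRP and TMB colour.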

[4] = target: Serine/threonine-protein kinase mTOR (Homo sapiens, UniProt P42345); assay: Inhibition of mTOR (unknown origin) incubated for 1 hr by ELISA analysis
Summary of the method: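 Glutathione-coated plate loaded with mTOR substrate (1 h, room temperature). mTOR with compound in 2X kinase assay buffer, 30 min at 30 °C, then stop solution. Phospho-p70S6K-T389 detected by primary antibody, then HRP conjugate (1 h each), TMB, A450 with 540 or 595 nm reference.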

[5] = Cytotoxicity against human PCS-800-011 cells assessed as inhibition of cell growth by MTT assay; format: toxicity, cell-based

COc1cccc2c1C(=O)c1c(O)c3c(c(O)c1C2=O)C[C@@](O)(C(=O)CO)C[C@@H]3O[C@H]1C[C@H](N)[C@H](O)[C@H](C)O1 [DOXORUBICIN]
IC50 (SR [1]): 0.59 µM

O=S1(=O)CCc2nc(N3N=C(c4ccc(F)cc4)C[C@@H]3c3ccc(Cl)c(Cl)c3)nc(N3CCOCC3)c2C1
IC50 (PC-3): 19.1 µM | IC50 (MCF7): 30.7 µM | IC50 (A549): 23.8 µM

COc1ccc(-c2nc(N/N=C/c3cccc(Br)c3)nc(N3CCOCC3)c2C#N)cc1
IC50 (SR [2]): 0.76 µM | IC50 [3]: 6.09 µM

CO[C@H]1C[C@@H]2CC[C@@H](C)[C@@](O)(O2)C(=O)C(=O)N2CCCC[C@H]2C(=O)O[C@H]([C@H](C)C[C@@H]2CC[C@@H](OCCO)[C@H](OC)C2)CC(=O)[C@H](C)/C=C(\C)[C@@H](O)[C@@H](OC)C(=O)[C@H](C)C[C@H](C)/C=C/C=C/C=C/1C [EVEROLIMUS]
IC50 [4]: 530 nM

COc1ccc(-c2nc(N/N=C/c3cccc(O)c3)nc(N3CCOCC3)c2C#N)cc1
IC50 (SR [2]): 13.6 µM | IC50 [3]: 6.09 µM

CN[C@@H]1C[C@H]2O[C@@](C)([C@@H]1OC)n1c3ccccc3c3c4c(c5c6ccccc6n2c5c31)C(=O)NC4 [STAUROSPORINE]
IC50 [5]: 18.3 µM

COc1ccc(-c2nc(N/N=C/c3ccc(O)c(OC)c3)nc(N3CCOCC3)c2C#N)cc1
IC50 (SR [2]): 4.37 µM | IC50 [3]: 6.09 µM

O=c1[nH]cc(F)c(=O)[nH]1 [FLUOROURACIL]
IC50 (SR [1]): 7.38 µM
